Data reported in ChEMBL document CHEMBL2321839, “Novel limonene and citral based 2,5-disubstituted-1,3,4-oxadiazoles: a natural product coupled approach to semicarbazones for antiepileptic activity” (Bioorg Med Chem Lett, 2013).
The source made the active and inactive calls. No cut-off for these calls is given here.

Legend:
Mus musculus [1] = assay: Antiepileptic activity in Swiss albino mouse assessed as protection against scPTZ-induced seizures at 300 mg/kg, ip measured after 0.5 hrs; type: functional, organism-based; design: dose 300 mg/kg
Summary of the method: (§1)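 Male Swiss albino mice (18–25 g), compounds given ip at 30, 100 and 300 mg/kg. Seizures induced by maximal electroshock (MES) or subcutaneous pentylenetetrazole (scPTZ). Protection scored at 0.5 and 4.0 h after dosing.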

Mus musculus [2] = assay: Antiepileptic activity in ip dosed Swiss albino mouse assessed as protection against maximal-electric shock-induced seizures after 0.5 hrs; type: functional; conditions: read-out: MED; summary of the method: as §1
Rattus norvegicus [3] = assay: Neurotoxicity in Wistar rat at 30 mg/kg, po measured at 0.25 hrs by rotarod test; type: toxicity, organism-based; design: dose 30 mg/kg, route oral; conditions: in vivo
Summary of the method: (§2)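 Neurotoxicity assessed in Wistar rats (100–150 g) after a 30 mg/kg oral dose, read at 0.25, 0.5, 1, 2 and 4 h.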

Rattus norvegicus [4] = assay: Antiepileptic activity in Wistar rat assessed as protection against maximal electric shock-induced seizures at 30 mg/kg, po measured at 0.5 hrs; type: functional
Summary of the method: (§3)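 Single oral dose of 30 mg/kg in Wistar rats (100–150 g), tested by MES challenge at 0.25, 0.5, 1, 2 and 4 h.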

Rattus norvegicus [5] = assay: Antiepileptic activity in Wistar rat assessed as protection against scSTY-induced seizures at 300 mg/kg, ip measured after 0.5 hrs; type: functional, organism-based; design: dose 300 mg/kg
Summary of the method: (§4)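 Male Wistar rats (100–150 g), compounds given ip at 30, 100 and 300 mg/kg. Seizures induced by subcutaneous strychnine (scSTY). Activity read 0.5 and 4.0 h after dosing. Reported as the minimal dose active in at least half of the animals; a dash means no activity at 300 mg/kg.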

Rattus norvegicus [6] = assay: Neurotoxicity in Wistar rat at 30 mg/kg, po measured at 2 hrs by rotarod test; type: toxicity, organism-based; design: dose 30 mg/kg, route oral; conditions: in vivo; summary of the method: as §2
Mus musculus [7] = assay: Antiepileptic activity in ip dosed Swiss albino mouse assessed as protection against maximal-electric shock-induced seizures after 4 hrs; type: functional; conditions: read-out: MED; summary of the method: as §1
Rattus norvegicus [8] = assay: Neurotoxicity in Wistar rat at 30 mg/kg, po measured at 1 hr by rotarod test; type: toxicity, organism-based; design: dose 30 mg/kg, route oral; conditions: in vivo; summary of the method: as §2
Rattus norvegicus [9] = assay: Antiepileptic activity in Wistar rat assessed as protection against maximal electric shock-induced seizures at 30 mg/kg, po measured at 2 hrs; type: functional; summary of the method: as §3
Rattus norvegicus [10] = assay: Antiepileptic activity in Wistar rat assessed as GABA level in midbrain per 100 mg at 100 mg/kg ip after 2 hrs (reference value: 35.42 +/- 2.14 ug); type: functional; conditions: route intraperitoneal
Rattus norvegicus [11] = assay: Antiepileptic activity in Wistar rat assessed as protection against maximal electric shock-induced seizures at 30 mg/kg, po measured at 0.25 hrs; type: functional; summary of the method: as §3
Rattus norvegicus [12] = assay: Antiepileptic activity in ip dosed Wistar rat assessed as protection against scSTY-induced seizures after 4 hrs; type: functional; conditions: read-out: MED; summary of the method: as §4
Rattus norvegicus [13] = assay: Antiepileptic activity in Wistar rat assessed as GABA level in cerebellum per 100 mg at 100 mg/kg ip after 2 hrs (reference value: 23.48+/- 2.48 ug); type: functional; conditions: route intraperitoneal
Rattus norvegicus [14] = assay: Antiepileptic activity in Wistar rat assessed as GABA level in medulla oblangata per 100 mg at 100 mg/kg ip after 2 hrs (reference value: 31.86 +/- 4.65 ug); type: functional, Medulla oblongata; conditions: route intraperitoneal
Mus musculus [15] = assay: Antiepileptic activity in ip dosed Swiss albino mouse assessed as protection against scPTZ-induced seizures after 4 hrs; type: functional; conditions: read-out: MED; summary of the method: as §1
Rattus norvegicus [16] = assay: Antiepileptic activity in Wistar rat assessed as protection against maximal electric shock-induced seizures at 30 mg/kg, po measured at 4 hrs; type: functional; summary of the method: as §3
Mus musculus [17] = assay: Neurotoxicity against Swiss albino mouse by rotarod test at 300 mg/kg, ip after 0.5 hrs; type: toxicity, organism-based; design: dose 300 mg/kg, route intraperitoneal; conditions: in vivo
Summary of the method: (§5)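 Acute neurotoxicity tested by rotorod in male Swiss albino mice (18–25 g) given 30, 100 or 300 mg/kg ip. Read at 0.5 and 4.0 h post-dose. Result is the minimal dose causing toxicity in half or more of the animals; a dash means none up to 300 mg/kg.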

Rattus norvegicus [18] = assay: Neurotoxicity in Wistar rat at 30 mg/kg, po measured at 0.5 hrs by rotarod test; type: toxicity, organism-based; design: dose 30 mg/kg, route oral; conditions: in vivo; summary of the method: as §2
Mus musculus [19] = assay: Neurotoxicity against Swiss albino mouse by rotarod test at 300 mg/kg, ip after 4 hrs; type: toxicity, organism-based; design: dose 300 mg/kg, route intraperitoneal; conditions: in vivo; summary of the method: as §5
Rattus norvegicus [20] = assay: Antiepileptic activity in Wistar rat assessed as protection against maximal electric shock-induced seizures at 30 mg/kg, po measured at 1 hr; type: functional; summary of the method: as §3
Rattus norvegicus [21] = assay: Neurotoxicity in Wistar rat at 30 mg/kg, po measured at 4 hrs by rotarod test; type: toxicity, organism-based; design: dose 30 mg/kg, route oral; conditions: in vivo; summary of the method: as §2
Rattus norvegicus [22] = assay: Antiepileptic activity in Wistar rat assessed as GABA level in medulla oblangata per 100 mg at 30 mg/kg ip after 2 hrs (reference value: 31.86 +/- 4.65 ug); type: functional, Medulla oblongata; conditions: route intraperitoneal
Rattus norvegicus [23] = assay: Antiepileptic activity in Wistar rat assessed as GABA level in midbrain per 100 mg at 30 mg/kg ip after 2 hrs (reference value: 35.42 +/- 2.14 ug); type: functional; conditions: route intraperitoneal
Rattus norvegicus [24] = assay: Antiepileptic activity in Wistar rat assessed as GABA level in cerebellum per 100 mg at 30 mg/kg ip after 2 hrs (reference value: 23.48+/- 2.48 ug); type: functional; conditions: route intraperitoneal
Mus musculus [25] = assay: Antiepileptic activity in ip dosed Swiss albino mouse assessed as protection against scPTZ-induced seizures after 0.5 hrs; type: functional; conditions: read-out: MED; summary of the method: as §1
Rattus norvegicus [26] = assay: Antiepileptic activity in Wistar rat assessed as protection against scSTY-induced seizures at 300 mg/kg, ip measured after 4 hrs; type: functional, organism-based; design: dose 300 mg/kg; summary of the method: as §4
Mus musculus [27] = assay: Antiepileptic activity in Swiss albino mouse assessed as protection against maximal-electric shock-induced seizures at 300 mg/kg, ip measured after 4 hrs; type: functional, organism-based; design: dose 300 mg/kg; summary of the method: as §1
Mus musculus [28] = assay: Antiepileptic activity in Swiss albino mouse assessed as protection against scPTZ-induced seizures at 300 mg/kg, ip measured after 4 hrs; type: functional, organism-based; design: dose 300 mg/kg; summary of the method: as §1
Rattus norvegicus [29] = assay: Antiepileptic activity in ip dosed Wistar rat assessed as protection against scSTY-induced seizures after 0.5 hrs; type: functional; conditions: read-out: MED
Summary of the method: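 Subcutaneous strychnine seizure test in Wistar rats (male, 100–150 g), compounds given ip at 30, 100 and 300 mg/kg. Protection read 0.5 and 4.0 h after dosing.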

Mus musculus [30] = assay: Neurotoxicity against ip dosed Swiss albino mouse after 0.5 hrs by rotarod test; type: toxicity, organism-based; conditions: in vivo; summary of the method: as §5
Mus musculus [31] = assay: Neurotoxicity against ip dosed Swiss albino mouse after 4 hrs by rotarod test; type: toxicity, organism-based; conditions: in vivo; summary of the method: as §5
Mus musculus [32] = assay: Antiepileptic activity in Swiss albino mouse assessed as protection against maximal-electric shock-induced seizures at 300 mg/kg, ip measured after 0.5 hrs; type: functional, organism-based; design: dose 300 mg/kg; summary of the method: as §1

| Compound | minimal effective dose (Mus musculus [2]) | Activity (Rattus norvegicus [3]) | Activity (Rattus norvegicus [4]) | Activity (Rattus norvegicus [5]) | Activity (Rattus norvegicus [6]) | minimal effective dose (Mus musculus [7]) | Activity (Rattus norvegicus [8]) | Activity (Rattus norvegicus [9]) | Activity (Rattus norvegicus [10]) | Activity (Rattus norvegicus [11]) | minimal effective dose (Rattus norvegicus [12]) | Activity (Rattus norvegicus [13]) | Activity (Rattus norvegicus [14]) | minimal effective dose (Mus musculus [15]) | Activity (Rattus norvegicus [16]) | Activity (Mus musculus [17]) | Activity (Rattus norvegicus [18]) | Activity (Mus musculus [19]) | Activity (Rattus norvegicus [20]) | Activity (Rattus norvegicus [21]) | other results |
| --- | --- | --- | --- | --- | --- | --- | --- | --- | --- | --- | --- | --- | --- | --- | --- | --- | --- | --- | --- | --- | --- |
| C=C(C)[C@@H]1CC=C(C)/C(=N/NC(=O)Nc2nnc(-c3ccc(O)cc3)o2)C1 | 100 mg/kg | Non-toxic | 0% | inactive | 0% | 300 mg/kg | Non-toxic | 0% | 47.42 µg | 25% | 300 mg/kg | 30.64 µg | 43.48 µg | 300 mg/kg | 50% | Non-toxic | Non-toxic | Non-toxic | 25% | Non-toxic | Activity (Mus musculus [1]): inactive |
| C=C(C)[C@@H]1CC=C(C)/C(=N/NC(=O)Nc2nnc(-c3ccc(F)cc3)o2)C1 | 100 mg/kg | Non-toxic | 25% | inactive | Non-toxic | 300 mg/kg | 0% | 25% | 43.56 µg | 25% | 300 mg/kg | 28.42 µg | 42.4 µg | 300 mg/kg | inactive | Non-toxic | Non-toxic | Non-toxic | 0% | Non-toxic | Activity (Mus musculus [1]): inactive |
| CN1C(=O)CC(=O)N(c2ccccc2)c2cc(Cl)ccc21 [CLOBAZAM] |  |  |  |  |  |  |  |  |  |  |  |  |  |  |  |  |  |  |  |  | Activity (Rattus norvegicus [22]): 47.53 µg; Activity (Rattus norvegicus [23]): 69.51 µg; Activity (Rattus norvegicus [24]): 35.44 µg |
| CC(C)=CC/C=C(/C)C/C=N/NC(=O)Nc1nnc(-c2ccc([N+](=O)[O-])cc2)o1 | 100 mg/kg | Non-toxic | 0% | inactive | Non-toxic | 300 mg/kg | Non-toxic | 25% | 62.56 µg | 50% | 300 mg/kg | 32.04 µg | 36.72 µg | 300 mg/kg | 50% | Non-toxic | Non-toxic | Non-toxic | 25% | Non-toxic | Activity (Mus musculus [1]): inactive |
| CCCC(CCC)C(=O)[O-].[Na+] [VALPROATE SODIUM] | 300 mg/kg |  |  |  |  |  |  |  |  |  |  |  |  |  |  | Non-toxic |  | Non-toxic |  |  | minimal effective dose (Mus musculus [25]): 300 mg/kg; Activity (Rattus norvegicus [26]): inactive; Activity (Mus musculus [27]): inactive; Activity (Mus musculus [28]): inactive; minimal effective dose (Rattus norvegicus [29]): 300 mg/kg |
| NC(=O)N1c2ccccc2C=Cc2ccccc21 [CARBAMAZEPINE] | 30 mg/kg |  |  | inactive |  | 100 mg/kg |  |  |  |  |  |  |  | 300 mg/kg |  |  |  |  |  |  | minimal effective dose (Mus musculus [25]): 100 mg/kg; MTC (Mus musculus [30]): 100 mg/kg; Activity (Rattus norvegicus [26]): inactive; MTC (Mus musculus [31]): 300 mg/kg |
| C=C(C)[C@@H]1CC=C(C)/C(=N/NC(=O)Nc2nnc(-c3ccc([N+](=O)[O-])cc3)o2)C1 | 100 mg/kg | Non-toxic | 25% | inactive | Non-toxic | 300 mg/kg | Non-toxic | 50% | 66.6 µg | 75% | 300 mg/kg | 28.64 µg | 48.59 µg | 300 mg/kg | 50% | Non-toxic | Non-toxic | Non-toxic | 25% | Non-toxic | minimal effective dose (Mus musculus [25]): 100 mg/kg |
| CCC1(C)CC(=O)NC1=O (stereo unspecified) [ETHOSUXIMIDE] |  |  |  |  |  |  |  |  |  |  |  |  |  | 300 mg/kg |  | Non-toxic |  | Non-toxic |  |  | minimal effective dose (Mus musculus [25]): 100 mg/kg; Activity (Rattus norvegicus [26]): inactive; Activity (Mus musculus [27]): inactive; minimal effective dose (Rattus norvegicus [29]): 300 mg/kg; Activity (Mus musculus [32]): inactive |
